In article PMC5720529 (Kidney International Reports, 2016):
Read-outs that look alike come from different tables or passages of the source.

Assays:
[1] = cited from earlier work
[2] = human blood; cited from earlier work
[3] = type: in vitro ADME, bovine
Procedure, shortened: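 Same closed-loop dialyzer setup, with reservoir A holding 0.5 L bovine whole blood warmed to 37 °C. Hemodialysis began immediately after [14C]etelcalcetide and urea, creatinine and vitamin B12 controls were spiked in. Sodium heparin (100 U) was added every 30 min. Both reservoirs were sampled over 2 h for radioactivity and etelcalcetide (formic-acid acidified). Dialyzer-bound material was recovered by 20-min Solvable circulation at 50 ml/min.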

[4] = Whole-blood incubations with etelcalcetide and SAPC; type: in vitro ADME; details: human whole blood; for sum total of monitored products as % of total M11: etelcalcetide 5 μM
Procedure, shortened: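 Pooled human whole blood (healthy volunteers, n = 3) was incubated in duplicate with [14C]etelcalcetide, unlabelled etelcalcetide or SAPC for up to 6 h at 37 °C, then centrifuged; plasma was acidified with 1% formic acid. TCEP reduction gave total M11; M13 was estimated from the M10 standard curve. Model 1 was fitted by maximum likelihood to duplicate means.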

[5] = type: in vitro ADME; details: condition 3, bovine whole blood, with 3-hour preincubation at 37 °C
Procedure, shortened: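 Bovine whole blood (0.5 L) spiked with [14C]etelcalcetide was preincubated 3 h at 37 °C before closed-loop dialysis (QB 50 ml/min, QD 250 ml/min, countercurrent, 5 L dialysate). Heparin (100 U) was added hourly. Reservoirs A and B were sampled for radioactivity and etelcalcetide, followed by a Solvable washout of the dialyzer.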

[6] = CKD patients on hemodialysis; cited from earlier work
[7] = In vitro hemodialysis, condition 1: buffered aqueous solution; type: in vitro ADME
Procedure, shortened: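 Closed-loop in vitro hemodialysis on an Optiflux dialyzer at ambient temperature (~22 °C). Reservoir A held 0.5 L dialysate and no blood; 5 L dialysate was pumped countercurrent from reservoir B. [14C]etelcalcetide plus urea, creatinine and vitamin B12 controls went into reservoir A, with pumps started at once. Both reservoirs were sampled over 2 h for radioactivity and etelcalcetide (acidified, 1% formic acid), then a 20-min Solvable washout.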

[8] = Non-covalent plasma protein binding in bovine blood; type: in vitro ADME; details: data not shown
[9] = close to the hematocrit value; cited from earlier work
[10] = Kinetic model 2 fitted simultaneously to hemodialysis conditions 2 and 3; type: in vitro ADME, bovine
Procedure, shortened: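 Kinetic model 2, an extension of the whole-blood model, was fitted simultaneously to etelcalcetide amounts in reservoirs A and B from all three hemodialysis conditions, using one rate-constant set. Each point was the mean of triplicate samples. Conjugation/deconjugation constants (kc, kdc, kb, kdb) were fixed from model 1; kAB and kBA are forward and reverse dialysis-clearance constants between reservoirs.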

## CC(=O)N[C@H](CSSC[C@H](N)C(=O)O)C(=O)N[C@H](C)C(=O)N[C@H](CCCNC(=N)N)C(=O)N[C@H](CCCNC(=N)N)C(=O)N[C@H](CCCNC(=N)N)C(=O)N[C@H](C)C(=O)N[C@H](CCCNC(=N)N)C(N)=O [etelcalcetide, Etelcalcetide]
[1]
  permeability: very low
[2]
  Non-covalent binding to plasma proteins: ~50%
[3]; condition 2, Solvable washout after 2-hour hemodialysis
  14C recovered during the washout period (% of the spiked dose): 0.2 % of the spiked dose
[3]; condition 2, bovine whole blood, no preincubation, 2.1 μM, LC-MS/MS
  intact etelcalcetide dialyzed in the first 15 minutes: 57%
[4]; [14C]etelcalcetide 10 μM, up to 6 hours, LC-14C-HRMS
  [14C]etelcalcetide biotransformation at 25 °C compared with 37 °C: slower
[4]; 37 °C, at 1 hour
  sum total of monitored products as % of total M11: Approximately 90%
[4]; 37 °C, at 6 hours
  sum total of monitored products as % of total M11: 77%
[4]; model 1 fit (ADAPT 5), 37 °C, mean of duplicate samples
  kdc, rate constant of disulfide exchange SAPC to etelcalcetide (deconjugation): 0.00038 min^–1
[5]
  proportion of the dose eliminated in 2 hours: 24%
[6]
  plasma half-life: > 170 h
[7]; comparison of dialytic rate constant with kc
  hemodialysis clearance rate relative to biotransformation (conversion to SAPC): > 16 fold
[7]; condition 1, absence of blood, from kAB, QB 50 ml/min, QD 250 ml/min
  hemodialysis clearance: 59 mL/min
[7]; model 2 fit, condition 1, absence of blood, mean of triplicate samples
  kBA, reverse rate constant of hemodialysis clearance, reservoir B to A: 0.00932 min^–1
[8]
  bound non-covalently to plasma proteins: 40%
[9]
  blood-to-plasma ratio: ~0.5
[10]; conditions 2 and 3, presence of bovine blood
  hemodialysis clearance as % of blood flow rate: ~70%
[10]; conditions 2 and 3, presence of bovine blood, from kAB, QB 50 ml/min
  hemodialysis clearance: 36 mL/min
[10]; in vitro hemodialysis, bovine blood vs dialysate
  elimination rate constant in blood as % of that in the absence of blood: 60%
[10]; model 2 fit, conditions 2 and 3, bovine blood, mean of triplicate samples
  kBA, reverse rate constant of hemodialysis clearance, reservoir B to A: 0.0364 min^–1

## vitamin B12 [reference compound]
[3]; condition 2, at 15 minutes, LC-MS/MS
  dose remaining in bovine blood: 44%
[3]; condition 2, at 120 minutes, LC-MS/MS
  dose remaining in bovine blood: 8%
